Series [1] has as its target T1, Vascular endothelial growth factor receptor 2 (Homo sapiens, UniProt P35968). The series can be described thus: Inhibition of KDR phosphorylation. Format: functional.
A short description of series [2]: Volume of distribution at steady state in Sprague-Dawley rat at 1 mg/kg, iv. It counts as ADME, organism-based. To be noted: in vivo, read-out: Vdss. On the set-up: dose 1 mg/kg, route intravenous. The essentials: (§1)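 Male Sprague-Dawley rats, n = 3, given 1 mg/kg as a DMSO solution into the femoral vein. Serial jugular-vein blood samples were taken into heparinized tubes over 12-24 h. Parameters were derived by noncompartmental analysis.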

Series [3] in a line: Oral bioavailability in Sprague-Dawley rat at 10 mg/kg, po. Format: ADME, organism-based. To be noted: in vivo. The essentials:
(§2)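 Male Sprague-Dawley rats were dosed either into the femoral vein at 1 mg/kg in DMSO (n = 3) or by oral gavage at 10 mg/kg as an Ora-Plus suspension, pH 2.0-2.2 with methanesulfonic acid (n = 2). Serial jugular-vein blood was taken into heparinized tubes over 12-24 h. Parameters were derived by noncompartmental analysis.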

The nature of series [4]: Clearance in Sprague-Dawley rat at 1 mg/kg, iv. It counts as ADME, organism-based. On the set-up: dose 1 mg/kg, route intravenous. Particulars: in vivo. The essentials: as §1
Series [5] can be described thus: Half life in Sprague-Dawley rat at 1 mg/kg, iv or 10 mg/kg po. Format: ADME, organism-based. Particulars: in vivo. The essentials:
as §2

Series [6] addresses T1, Vascular endothelial growth factor receptor 2. The series can be described thus: Selectivity for VEGF-stimulated HUVEC cell proliferation over FGF-induced HUVEC cell proliferation. It counts as functional, cell-based. The method in brief:
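HUVECs seeded at 3000/well in DMEM with 10% FBS, 22 h, then preincubated 2 h with compound serial dilutions. Stimulated with 50 ng/mL VEGF or 20 ng/mL bFGF for 72 h at 37 °C, 5% CO₂. Cells washed, frozen, then quantified with CyQuant dye. IC50s from four-parameter logistic fit; ratio of FGF over VEGF IC50.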

Series [7] is described as follows: Oral bioavailability in Sprague-Dawley rat at 3 mg/kg, po. It counts as ADME, organism-based. To be noted: in vivo. The essentials:
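Male Sprague-Dawley rats given 3 mg/kg by oral gavage as an Ora-Plus suspension adjusted to pH 2.0-2.2 with methanesulfonic acid. Serial jugular-vein blood was taken into heparinized tubes over 12-24 h. Noncompartmental analysis.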

The structures appear in SMILES notation.

T1 sequence (P35968 whole entry): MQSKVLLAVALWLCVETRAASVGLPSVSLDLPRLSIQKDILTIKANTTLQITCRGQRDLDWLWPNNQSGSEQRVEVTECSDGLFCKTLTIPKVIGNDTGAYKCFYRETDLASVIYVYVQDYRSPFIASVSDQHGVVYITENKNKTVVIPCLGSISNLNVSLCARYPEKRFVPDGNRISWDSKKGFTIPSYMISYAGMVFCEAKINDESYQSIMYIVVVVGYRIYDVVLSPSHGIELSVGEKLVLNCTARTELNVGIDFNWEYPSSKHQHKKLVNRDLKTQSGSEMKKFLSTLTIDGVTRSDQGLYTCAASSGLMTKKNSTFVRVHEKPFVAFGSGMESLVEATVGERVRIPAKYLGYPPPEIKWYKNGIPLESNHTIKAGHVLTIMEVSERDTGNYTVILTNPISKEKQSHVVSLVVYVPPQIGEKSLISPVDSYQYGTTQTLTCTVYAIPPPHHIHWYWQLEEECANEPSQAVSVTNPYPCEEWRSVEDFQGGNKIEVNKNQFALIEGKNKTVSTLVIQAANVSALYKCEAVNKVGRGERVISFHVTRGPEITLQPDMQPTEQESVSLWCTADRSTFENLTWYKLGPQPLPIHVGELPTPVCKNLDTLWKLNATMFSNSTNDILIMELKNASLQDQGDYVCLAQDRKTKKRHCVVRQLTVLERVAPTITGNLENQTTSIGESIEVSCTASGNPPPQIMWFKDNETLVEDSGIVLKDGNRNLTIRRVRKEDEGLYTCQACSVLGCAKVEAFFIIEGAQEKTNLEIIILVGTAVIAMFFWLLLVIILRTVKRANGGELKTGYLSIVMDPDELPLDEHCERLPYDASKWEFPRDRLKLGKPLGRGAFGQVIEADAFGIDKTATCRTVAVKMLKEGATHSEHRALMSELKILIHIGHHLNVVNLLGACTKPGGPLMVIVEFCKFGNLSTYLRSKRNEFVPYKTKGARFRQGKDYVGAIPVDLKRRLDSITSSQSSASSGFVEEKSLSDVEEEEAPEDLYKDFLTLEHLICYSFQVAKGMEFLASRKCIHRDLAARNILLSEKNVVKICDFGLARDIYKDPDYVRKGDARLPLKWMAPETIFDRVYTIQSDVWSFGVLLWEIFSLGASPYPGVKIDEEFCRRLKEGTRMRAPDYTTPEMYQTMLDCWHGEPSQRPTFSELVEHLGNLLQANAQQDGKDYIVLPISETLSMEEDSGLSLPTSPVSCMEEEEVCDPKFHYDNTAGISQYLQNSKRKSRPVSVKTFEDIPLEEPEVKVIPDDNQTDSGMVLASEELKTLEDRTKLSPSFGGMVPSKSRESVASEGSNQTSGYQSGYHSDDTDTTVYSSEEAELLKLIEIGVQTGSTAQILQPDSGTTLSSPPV

On to `CN1CCC[C@H]1COc1cc(Nc2nc3cc(Oc4ccnc(C(N)=O)c4)ccc3o2)ccc1Cl`, for which, in series [1], the affinity corresponds to a Ki of 3 nM.
The same measure, in the same setting: under `COc1cc2ncnc(Oc3ccc4[nH]c(Nc5ccc(Cl)cc5)nc4c3)c2cc1OC` stands 8 nM; under `CNC(=O)c1cc(Oc2ccc3c(c2)nc(Nc2ccc(Cl)c(CN4CCN(C)CC4)c2)n3C)ccn1`, 10 nM; under `CNC(=O)c1cc(Oc2ccc3oc(Nc4ccc(Cl)c(CN5CCOCC5)c4)nc3c2)ccn1`, 4 nM.
In turn, `CSc1nccc(Oc2ccc3[nH]c(Nc4ccc(Cl)c(CN5CCN(C)CC5)c4)nc3c2)n1` had a Ki in series [1] of 128 nM.
Take `CN1CCN(Cc2cc(Nc3nc4ccc(Oc5ncnc6[nH]ccc56)cc4[nH]3)ccc2Cl)CC1`: the Ki in series [1] came to 17 nM.
For the molecule `COc1cc2nccc(Oc3ccc4oc(Nc5ccc(Cl)c(CN6CCN(C)CC6)c5)nc4c3)c2cc1OC`, the Vd in series [2] came to 12.1 L/kg. The molecule further registered a bioavailability in series [3] of 67%. Besides, the affinity in series [1] corresponds to a Ki of 0.5 nM. For the same molecule, in series [4], the clearance was 27.2 mL/min/kg. Besides, in series [5], the half-life was 5.53 h. For the same molecule, the Ratio IC50 in series [6] worked out at 10.
Turning to `CNC(=O)c1cc(Oc2cc(Cl)c3oc(Nc4ccc(Cl)c(CN5CCN(C)CC5)c4)nc3c2)ccn1`, the Ki in series [1] was determined as 10 nM.
On the same count and under the same terms, next, `CN1CCN(Cc2cc(Nc3nc4cc(Oc5ccnc6[nH]ccc56)ccc4o3)ccc2Cl)CC1`: 2 nM; `COc1cc2nccc(Oc3ccc4oc(Nc5ccc(Cl)c(OC[C@@H]6CCCN6C)c5)nc4c3)c2cc1OC`: 0.5 nM.
In series [1], `CNc1cc(Oc2ccc3oc(Nc4ccc(Cl)c(CN5CCN(C)CC5)c4)nc3c2)ncn1` showed a Ki of 20 nM.
On to `CNc1nccc(Oc2ccc3[nH]c(Nc4ccc(Cl)c(CN5CCN(C)CC5)c4)nc3c2)n1`, for which, in series [1], the Ki came out at 40 nM.
In the case of `COc1cc2ncnc(Oc3ccc4oc(Nc5ccc(Cl)c(OC[C@@H]6CCCN6C)c5)nc4c3)c2cc1OC`, the Vd in series [2] was determined as 6.88 L/kg. In series [3], this molecule had a bioavailability of 60%. In series [1], this molecule registered a Ki of 0.5 nM. In series [4], this molecule had a clearance of 14.8 mL/min/kg. The same molecule showed a half-life in series [5] of 6.14 h. Moreover, in series [6], the Ratio IC50 came out at 10.
Regarding `CNC(=O)c1cc(Oc2cc(F)c3oc(Nc4ccc(Cl)c(OC[C@@H]5CCCN5C)c4)nc3c2)ccn1`, in series [1], the Ki was found to be 3 nM.
Same read-out and setting: under `COc1cc2nccc(Oc3ccc4[nH]c(Nc5ccc(Cl)c(CN6CCN(C)CC6)c5)nc4c3)c2cc1OC` stands 0.2 nM; under `CNC(=O)c1cc(Oc2ccc3oc(Nc4ccc(Cl)c(OCC5CCNCC5)c4)nc3c2)ccn1`, 3 nM; under `CNC(=O)c1cc(Oc2ccc3oc(Nc4ccc(Cl)cc4)nc3c2)ccn1`, 12 nM.
Take `CN1CCCC1COc1cc(Nc2nc3cc(Oc4ccnc5[nH]ccc45)ccc3o2)ccc1Cl` (single isomer, unassigned): the Vd in series [2] is 5.02 L/kg. The same molecule displayed a bioavailability in series [3] of 17%. The Ki in series [1] was 1.6 nM. This molecule also showed a clearance in series [4] of 20.7 mL/min/kg. The half-life in series [5] is 2.87 h.
Molecule `CNC(=O)c1cc(Oc2ccc3[nH]c(Nc4ccc(C(F)(F)F)c(OC[C@H]5CCCN5C)c4)nc3c2)ccn1` came in with a Ki in series [1] of 2 nM.
The same measure, in the same setting: next, `FC(F)(F)c1cc(Nc2nc3cc(Oc4ccncc4)ccc3[nH]2)ccc1Cl`: 160 nM.
Still for that read-out and setting: next, `CNC(=O)c1cc(Oc2ccc3oc(Nc4ccc(Cl)c(OCCN(C)C)c4)nc3c2)ccn1`: 4 nM.
Still for that read-out and setting: under `CN1CCN(Cc2cc(Nc3nc4cc(Oc5ccnc6ccccc56)ccc4[nH]3)ccc2Cl)CC1` stands 2 nM; under `CNC(=O)c1cc(Oc2ccc3[nH]c(Nc4cc(OCCN5CCCC5)cc(C(F)(F)F)c4)nc3c2)ccn1`, 287 nM; under `CNC(=O)c1cc(Oc2ccc3oc(Nc4ccc(Cl)c(CN5CCN(C)CC5)c4)nc3c2)ccn1`, 4 nM.
In series [1], `CNc1nccc(Oc2ccc3oc(Nc4ccc(Cl)c(CN5CCN(C)CC5)c4)nc3c2)n1` returned a Ki of 25 nM.
On the same count and under the same terms, under `CN1CCN(Cc2cc(Nc3nc4cc(Oc5ccnc6ccccc56)cc(Cl)c4o3)ccc2Cl)CC1` stands 2 nM; under `CN1CCN(Cc2cc(Nc3nc4cc(Oc5ccnc6ccccc56)ccc4o3)ccc2Cl)CC1`, 3.6 nM.
The same measure, in the same setting: under `CCN(CC)CCOc1cc(Nc2nc3cc(Oc4ccnc(C(=O)NC)c4)ccc3o2)ccc1Cl` stands 5 nM.
Take `CN1CCC[C@@H]1COc1cc(Nc2nc3cc(Oc4ccnc5ccccc45)ccc3[nH]2)ccc1C(F)(F)F`: the Vd in series [2] was 5.8 L/kg. The molecule also returned a bioavailability in series [3] of 24%. For the same molecule, the Ki in series [1] was found to be 1 nM. This molecule had a clearance in series [4] of 16.7 mL/min/kg. For the same molecule, the half-life in series [5] is 4.8 h.
On to `CNC(=O)c1cc(Oc2ccc3[nH]c(Nc4ccc(C(F)(F)F)c(OCCN(C)C)c4)nc3c2)ccn1`, for which the inhibitory constant (Ki) in series [1] was determined as 3 nM.
Regarding `CNC(=O)c1cc(Oc2ccc3oc(Nc4ccc(Cl)c(OC[C@@H]5CCCN5C)c4)nc3c2)ccn1`, the Vd in series [2] came out at 8.4 L/kg. This molecule had a bioavailability in series [7] of 40%. In series [4], this molecule showed a clearance of 56.7 mL/min/kg. The same molecule had a half-life in series [5] of 1.8 h.
Take `CN1CCN(Cc2cc(Nc3nc4ccc(Oc5ccnc6[nH]ccc56)cc4[nH]3)ccc2Cl)CC1`: the Ki in series [1] was 3 nM.
Same read-out and setting: next, `CNC(=O)c1cc(Oc2ccc3[nH]c(Nc4ccc(Cl)c(CN5CCN(C)CC5)c4)nc3c2)ccn1`: 3.9 nM; `CNC(=O)c1cc(Oc2ccc3[nH]c(Nc4ccc(C(F)(F)C(F)(F)F)c(OC[C@H]5CCCN5C)c4)nc3c2)ccn1`: 9 nM.
In series [1], `FC(F)(F)c1cc(Nc2nc3ccc(Oc4ccnc5[nH]ccc45)cc3[nH]2)ccc1Cl` gave an inhibition constant (Ki) of 48 nM.

The Ki is the dissociation constant of the complex between target and ligand, obtained from inhibition or displacement. A higher Ki goes with weaker binding. As a reminder, the bioavailability is dose-corrected exposure relative to a reference, in per cent. Low values mean little systemic uptake, high ones much systemic uptake. In general, clearance refers to the volume of plasma or blood freed of the substance per unit of time. Read a low clearance as a low capacity for elimination. By half-life is commonly meant the time in which the quantity being followed falls by half. A low value points to fast loss.
